Reference: ChEMBL document CHEMBL1139365, “Inhibition of MDR1 activity in vitro by a novel class of diltiazem analogues: toward new candidates” (J Med Chem, 2009)
Active and inactive are the calls of the source. The rule behind the calls is not given here.

Key:
[1] = system: A2780; assay: Down regulation of P-gp 170 expression in human A2780 cells after 72 hrs by flow cytometry; assay type: functional, cell-based
Method in brief: (§1)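 Cells exposed 72 h to compound at concentrations giving 5% or 0% growth inhibition. Then washed in PBS/2% FCS; 2.5 × 10^5 cells stained at 4 °C with anti-Pgp MM4.17 monoclonal, then FITC goat anti-mouse IgG, and analysed by flow cytometry.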

[2] = system: A2780 ADR; assay: Reversal of P-gp 170-mediated multidrug resistance in human A2780/DX3 cells assessed as reduction in doxorubicin IC50 at IC0 pretreated for 6 hrs before doxorubicin administration measured after 3 days by MTT assay; assay type: cell-based; parameters: scale not given: the % may be the effect or the level left
Method in brief: (§2)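 A2780/DX3 cells went into medium holding the modulator at its MTT-derived 0% or 5% growth-inhibition concentration. Doxorubicin (30–0.048 μM serial dilutions, modulator kept constant) was added 6 h later. MTT (2 mg/mL) was added after 3 days for 4 h at 37 °C, formazan dissolved in DMSO, A540 read. IC50 came from dose–response curves, repeated 4–6 times. % reduction is versus doxorubicin alone in the same experiment. Kruskal–Wallis/Mann–Whitney tests.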

[3] = system: A2780; assay: Antiproliferative activity against human A2780 cells at 0.20 uM after 3 days by MTT assay; assay type: functional; details: A2780, 72 h
[4] = Antiproliferative activity against human A2780/DX3 cells at 15.6 uM after 3 days by MTT assay; assay type: functional; details: A2780/DX3, 72 h
[5] = Antiproliferative activity against human A2780/DX3 cells after 3 days by MTT assay; assay type: functional, cell-based; details: for IC50: Homo sapiens, A2780/DX3, 72 h
Method in brief: (§3)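 Cells plated 6–8 h in 96-well plates. Compound alone, in duplicate at ≥5 concentrations (3-fold serial dilutions, top 100 μM), with final DMSO […] after predilution in FCS. After 3 days, MTT 4 h at 37 °C, formazan dissolved in DMSO, A540. IC50 taken from single dose–response curves; 3–4 experiments. A2780/DX3 kept doxorubicin-free 2–3 days beforehand.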

[6] = system: A2780 ADR; assay: Reversal of P-gp 170-mediated multidrug resistance in human A2780/DX3 cells assessed as reduction in doxorubicin IC50 at IC5 pretreated for 6 hrs before doxorubicin administration measured after 3 days by MTT assay; assay type: cell-based; parameters: scale not given: the % may be the effect or the level left; method in brief: as §2
[7] = system: A2780; assay: Antiproliferative activity against human A2780 cells after 3 days by MTT assay; assay type: functional, cell-based; details: for IC50: Homo sapiens, A2780, 72 h; method in brief: as §3
[8] = system: A2780 ADR; assay: Reversal of P-gp 170-mediated multidrug resistance in human A2780/DX3 cells assessed as increase in intracellular doxorubicin accumulation at 5 times IC5 pretreated for 2 hrs before doxorubicin administration measured after 2 hrs by flow cytometry; assay type: cell-based
Method in brief: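 A2780/DX3 cells (kept in 0.1 μM doxorubicin, drug withdrawn 2–3 days before use) seeded in flasks, grown 24 h to 75–85% confluence. Modulator given at five times the 5%-growth-inhibition concentration for 2 h, then 10 μM doxorubicin for 2 h more. Cells trypsinized, fixed in 3.7% paraformaldehyde/2% sucrose in PBS. Flow cytometry, 488 nm excitation, 575 nm bandpass. Read-out is MFI, with % increase taken from the MFI ratio to doxorubicin alone.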

[9] = Down regulation of P-gp 170 expression in human A2780/DX3 cells after 72 hrs by flow cytometry; assay type: functional, cell-based; method in brief: as §1
[10] = Antiproliferative activity against human A2780/DX3 cells at 2.25 uM after 3 days by MTT assay; assay type: functional; details: A2780/DX3, 72 h
[11] = system: A2780; assay: Antiproliferative activity against human A2780 cells at 15.4 uM after 3 days by MTT assay; assay type: functional; details: A2780, 72 h
[12] = Antiproliferative activity against human A2780/DX3 cells at 3.0 uM after 3 days by MTT assay; assay type: functional; details: A2780/DX3, 72 h
[13] = system: A2780; assay: Antiproliferative activity against human A2780 cells at 13.1 uM after 3 days by MTT assay; assay type: functional; details: A2780, 72 h
[14] = Blockade of L-type calcium channel
[15] = system: A2780; assay: Antiproliferative activity against human A2780 cells at 1.3 uM after 3 days by MTT assay; assay type: functional; details: A2780, 72 h
[16] = Antiproliferative activity against human A2780/DX3 cells at 2.2 uM after 3 days by MTT assay; assay type: functional; details: A2780/DX3, 72 h
[17] = Antiproliferative activity against human A2780/DX3 cells at 1.0 uM after 3 days by MTT assay; assay type: functional; details: A2780/DX3, 72 h
[18] = system: A2780; assay: Antiproliferative activity against human A2780 cells at 1.5 uM after 3 days by MTT assay; assay type: functional; details: A2780, 72 h
[19] = Antiproliferative activity against human A2780/DX3 cells at 0.5 uM after 3 days by MTT assay; assay type: functional; details: A2780/DX3, 72 h
[20] = system: A2780; assay: Antiproliferative activity against human A2780 cells at 6.1 uM after 3 days by MTT assay; assay type: functional; details: A2780, 72 h
[21] = system: A2780; assay: Antiproliferative activity against human A2780 cells at 2.1 uM after 3 days by MTT assay; assay type: functional; details: A2780, 72 h
[22] = Antiproliferative activity against human A2780/DX3 cells at 1.5 uM after 3 days by MTT assay; assay type: functional; details: A2780/DX3, 72 h
[23] = system: A2780; assay: Antiproliferative activity against human A2780 cells at 0.23 uM after 3 days by MTT assay; assay type: functional; details: A2780, 72 h
[24] = Antiproliferative activity against human A2780/DX3 cells at 1.88 uM after 3 days by MTT assay; assay type: functional; details: A2780/DX3, 72 h
[25] = Antiproliferative activity against human A2780/DX3 cells at 3.7 uM after 3 days by MTT assay; assay type: functional; details: A2780/DX3, 72 h
[26] = system: A2780; assay: Antiproliferative activity against human A2780 cells at 3.1 uM after 3 days by MTT assay; assay type: functional; details: A2780, 72 h

| SMILES | IC50 [7] [µM] | Activity [2] [%] | IC5 [5] [µM] | IC50 [5] [µM] | Activity [6] [%] | IC5 [7] [µM] | Activity [8] [%] | further results |
| --- | --- | --- | --- | --- | --- | --- | --- | --- |
| COc1ccc(C2(O)SC=C(C)n3c2noc3=O)cc1 (stereo not given) | > 100 | 10 | 26.7 | > 100 | 12 | 40.1 | < 48 | inhibition at 2.25 µM [10]: 0%; inhibition at 15.4 µM [11]: 0% |
| COc1ccc([C@@H]2Sc3ccccc3N(CCN(C)C)C(=O)[C@@H]2OC(C)=O)cc1 [DILTIAZEM] | 163 | -72 | 20.6 | > 100 | -84 | 2.8 | 699 | Activity [1]: inactive; EC50 [14]: 0.79 µM; inhibition at 1.3 µM [15]: 0%; inhibition at 2.2 µM [16]: 0%; Activity [9]: inactive |
| CC1=CSC(O)(c2ccc(C)cc2)c2noc(=O)n21 (stereo not given) | > 100 | 4 | 31.1 | > 100 | -1 | 28.8 | < 48 | inhibition at 0.5 µM [19]: 0%; inhibition at 6.1 µM [20]: 0% |
| CC1=CSC(O)(c2ccc([N+](=O)[O-])cc2)c2noc(=O)n21 (stereo not given) | > 100 | 26 | 2.9 | > 100 | -10 | 7.7 | < 48 | inhibition at 2.1 µM [21]: 0%; inhibition at 1.5 µM [22]: 0% |
| CCCCCCCCCCCCCCCCCCOC1(c2ccc(Br)cc2)SC=C(C)n2c1noc2=O (stereo not given) | > 100 | -21 | 4.9 | > 100 | -22 | 0.9 | < 48 | inhibition at 0.23 µM [23]: 0%; inhibition at 1.88 µM [24]: 0% |
| CC1=CSC(O)(c2cccc([N+](=O)[O-])c2)c2noc(=O)n21 (stereo not given) | 159 | -21 | 15.9 | 129 | 10 | 3.95 | < 48 | inhibition at 3.7 µM [25]: 0%; inhibition at 3.1 µM [26]: 0% |

The next lines start with results.

| IC50 [7] [µM] | SMILES | Activity [2] [%] | IC5 [5] [µM] | IC50 [5] [µM] | Activity [6] [%] | IC5 [7] [µM] | Activity [8] [%] | further results |
| --- | --- | --- | --- | --- | --- | --- | --- | --- |
| 108 | CCCCCOC1(c2ccc(Br)cc2)SC=C(C)n2c1noc2=O (stereo not given) | -31 | 41.8 | > 100 | -43 | 2.6 | 52 | Activity [1]: inactive; inhibition at 0.2 µM [3]: 0%; inhibition at 15.6 µM [4]: 0%; Activity [9]: inactive |
| 166 | COC1(c2ccc(Cl)cc2)SC=C(C)n2c1noc2=O (stereo not given) | – | 11.7 | 113 | – | 28.4 | < 48 | inhibition at 3 µM [12]: 0%; inhibition at 13.1 µM [13]: 0% |
| > 100 | CCOC1(c2ccc(Br)cc2)SC=C(C)n2c1noc2=O (stereo not given) | 6 | 7.8 | > 100 | -8 | 3.3 | < 48 | inhibition at 1 µM [17]: 0%; inhibition at 1.5 µM [18]: 0%; EC50 [14]: 0.04 µM |
